Legend:
[1] = organism: Homo sapiens; assay: Selectivity index, ratio of IC50 for inhibition of human recombinant HDAC1 using fluorogenic substrate incubated for 15 mins by fluorescence assay to IC50 for inhibition of human recombinant HDAC6 using fluorogenic substrate incubated for 30 mins by fluorescence assay
[2] = molecular target: T1, Histone deacetylase 1 (Homo sapiens, UniProt Q13547); assay: Inhibition of human recombinant HDAC1 using fluorogenic substrate incubated for 15 mins by fluorescence assay
[3] = molecular target: T2, Protein deacetylase HDAC6 (Homo sapiens, UniProt Q9UBN7); assay: Inhibition of human recombinant HDAC6 using fluorogenic substrate incubated for 30 mins by fluorescence assay
T2 sequence (Q9UBN7 whole entry): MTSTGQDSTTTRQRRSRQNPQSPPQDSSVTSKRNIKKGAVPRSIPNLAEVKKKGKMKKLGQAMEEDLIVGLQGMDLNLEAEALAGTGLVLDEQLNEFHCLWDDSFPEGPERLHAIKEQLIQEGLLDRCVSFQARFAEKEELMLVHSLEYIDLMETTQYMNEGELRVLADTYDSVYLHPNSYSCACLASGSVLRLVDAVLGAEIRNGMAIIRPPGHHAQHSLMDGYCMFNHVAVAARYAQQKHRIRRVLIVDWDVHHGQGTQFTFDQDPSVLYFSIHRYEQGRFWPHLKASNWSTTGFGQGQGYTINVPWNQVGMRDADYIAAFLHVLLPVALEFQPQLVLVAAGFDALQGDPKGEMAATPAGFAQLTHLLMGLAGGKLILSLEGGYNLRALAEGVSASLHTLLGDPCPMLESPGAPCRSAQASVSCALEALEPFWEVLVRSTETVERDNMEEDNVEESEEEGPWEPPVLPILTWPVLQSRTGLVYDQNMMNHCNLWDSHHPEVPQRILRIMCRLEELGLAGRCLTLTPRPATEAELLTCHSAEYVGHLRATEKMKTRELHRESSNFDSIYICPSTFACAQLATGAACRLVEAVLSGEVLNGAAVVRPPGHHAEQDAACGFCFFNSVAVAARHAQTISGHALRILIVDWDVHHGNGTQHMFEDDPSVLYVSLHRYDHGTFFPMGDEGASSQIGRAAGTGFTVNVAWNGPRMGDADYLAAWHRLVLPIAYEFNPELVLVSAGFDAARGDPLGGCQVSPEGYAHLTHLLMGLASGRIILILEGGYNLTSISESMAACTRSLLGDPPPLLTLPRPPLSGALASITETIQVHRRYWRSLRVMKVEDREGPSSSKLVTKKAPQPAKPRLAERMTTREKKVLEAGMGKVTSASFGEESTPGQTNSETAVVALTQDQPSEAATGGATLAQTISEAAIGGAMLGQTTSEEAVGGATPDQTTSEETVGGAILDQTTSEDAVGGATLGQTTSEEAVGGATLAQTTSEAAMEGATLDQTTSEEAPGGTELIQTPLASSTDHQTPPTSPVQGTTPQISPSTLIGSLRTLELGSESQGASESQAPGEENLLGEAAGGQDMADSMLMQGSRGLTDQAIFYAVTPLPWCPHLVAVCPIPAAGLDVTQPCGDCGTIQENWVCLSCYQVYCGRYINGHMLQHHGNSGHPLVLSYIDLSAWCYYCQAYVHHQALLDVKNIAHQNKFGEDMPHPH

[4] = molecular target: T1, Histone deacetylase 1; assay: Inhibition of human recombinant HDAC1 using fluorogenic HDAC substrate by fluorescence assay
Outline: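 Human full-length recombinant HDAC1 expressed in Sf9 cells via baculovirus. Substrate was the fluorogenic acetylated p53 379-382 peptide RHKKAc (50 µM) in pH 8.0 Tris buffer with NaCl, KCl, MgCl2, BSA and 1% DMSO final. Enzyme and compound were preincubated 5-10 min, then reacted 2 h at 30 °C. Developer plus TSA stopped the reaction; endpoint fluorescence was read.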

[5] = molecular target: Histone deacetylase 9 (Homo sapiens, UniProt Q9UKV0); assay: Inhibition of recombinant human HDAC9 expressed in HEK293T/17 cells using Boc-Lys(TFA)-AMC as substrate preincubated for 10 mins followed by substrate addition and measured after 30 mins by fluorescence-based assay
Outline: (§1)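 Human HDACs expressed as Strep-tagged fusions in transiently transfected HEK293/T17 cells, purified by Strep-Tactin. Substrate at 10 µM: Ac-GAK(Ac)-AMC for HDAC1/6, Boc-Lys(TFA)-AMC for the others. Reaction 30 min at 37 °C, trypsin stop, fluorescence 365/440 nm. 10-point 3-fold series from 100 µM, mean of two experiments.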

[6] = molecular target: T2, Protein deacetylase HDAC6; assay: Inhibition of recombinant human HDAC6 expressed in HEK293T/17 cells using Ac-GAK(Ac)-AMC as substrate preincubated for 10 mins followed by substrate addition and measured after 30 mins by fluorescence-based assay
[7] = molecular target: Histone deacetylase 4 (Homo sapiens, UniProt P56524); assay: Inhibition of recombinant human HDAC4 expressed in HEK293T/17 cells using Boc-Lys(TFA)-AMC as substrate preincubated for 10 mins followed by substrate addition and measured after 30 mins by fluorescence-based assay; outline: as §1
[8] = molecular target: T3, Histone deacetylase 11 (Homo sapiens, UniProt Q96DB2); assay: Inhibition of recombinant human HDAC11 expressed in HEK293T/17 cells using Boc-Lys(TFA)-AMC as substrate preincubated for 10 mins followed by substrate addition and measured after 30 mins by fluorescence-based assay; outline: as §1
T3 sequence (Q96DB2 whole entry): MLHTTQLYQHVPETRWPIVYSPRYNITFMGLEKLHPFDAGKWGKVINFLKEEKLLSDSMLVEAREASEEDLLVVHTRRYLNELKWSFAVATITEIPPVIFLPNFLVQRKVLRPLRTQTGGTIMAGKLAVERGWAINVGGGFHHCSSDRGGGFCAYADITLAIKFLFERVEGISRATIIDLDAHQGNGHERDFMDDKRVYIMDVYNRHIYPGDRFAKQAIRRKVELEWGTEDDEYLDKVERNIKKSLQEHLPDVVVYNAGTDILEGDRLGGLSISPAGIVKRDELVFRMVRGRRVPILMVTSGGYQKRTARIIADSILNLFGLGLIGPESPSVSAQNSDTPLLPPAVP

[9] = molecular target: T1, Histone deacetylase 1; assay: Inhibition of recombinant human HDAC1 expressed in HEK293T/17 cells using Ac-GAK(Ac)-AMC as substrate preincubated for 10 mins followed by substrate addition and measured after 30 mins by fluorescence-based assay; outline: as §1
[10] = molecular target: T4, Histone deacetylase 8 (Homo sapiens, UniProt Q9BY41); assay: Inhibition of recombinant human HDAC8 expressed in HEK293T/17 cells using Boc-Lys(TFA)-AMC as substrate preincubated for 10 mins followed by substrate addition and measured after 30 mins by fluorescence-based assay; outline: as §1
T4 sequence (Q9BY41 whole entry): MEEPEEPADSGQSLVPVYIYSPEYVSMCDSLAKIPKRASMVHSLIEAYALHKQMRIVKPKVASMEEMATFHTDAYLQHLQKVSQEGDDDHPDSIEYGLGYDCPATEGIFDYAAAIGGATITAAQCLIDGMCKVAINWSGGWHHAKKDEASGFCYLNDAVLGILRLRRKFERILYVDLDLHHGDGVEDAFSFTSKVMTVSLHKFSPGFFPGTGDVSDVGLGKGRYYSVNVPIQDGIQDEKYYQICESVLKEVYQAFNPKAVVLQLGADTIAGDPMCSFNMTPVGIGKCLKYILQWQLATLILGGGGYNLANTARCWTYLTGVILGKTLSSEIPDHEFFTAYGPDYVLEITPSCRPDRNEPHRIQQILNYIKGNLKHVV

[11] = molecular target: T1, Histone deacetylase 1; assay: (§2) Inhibition of recombinant full length C-terminal His/FLAG tagged human HDAC1 (1 to 482 residues) expressed in baculovirus infected sf9 insect cells using p53 (379 to 382 residues) derived fluorogenic peptide RHKKAc as substrate preincubated for 5 to 10 mins followed by substrate addition and further incubated for 2 hrs by fluorescence assay
[12] = molecular target: T2, Protein deacetylase HDAC6; assay: as §2, with “N-terminal GST-tagged” for “full length C-terminal His/FLAG tagged”, “HDAC6” for “HDAC1”, “1215” for “482”
[13] = molecular target: Histone deacetylase 5 (Homo sapiens, UniProt Q9UQL6); assay: Inhibition of recombinant human HDAC5 expressed in HEK293T/17 cells using Boc-Lys(TFA)-AMC as substrate preincubated for 10 mins followed by substrate addition and measured after 30 mins by fluorescence-based assay; outline: as §1
[14] = Cytotoxicity against mouse SM1 cells at 100 nM by ApoTox-Glo triplex assay; assay type: cell-based; conditions: 0.1 µM
Outline: (§3)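 SM1 cells treated with HDAC inhibitors, with pan-HDACi and assay controls on every plate. ApoTox-Glo triplex readout: viability fluorescence 400Ex/505Em, cytotoxicity fluorescence 485Ex/520Em, then caspase 3/7 reagent read by luminescence for apoptosis.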

[15] = Induction of apoptosis in mouse SM1 cells at 100 nM by caspase3/7 reagent based luminescence assay; assay type: cell-based; conditions: 0.1 µM; outline: as §3
[16] = tested on: Salmonella typhimurium; assay: Genotoxicity against Salmonella Typhimurium TA1537 assessed as revertant colonies at 0.075 to 250 ug/well in presence of mammalian microsomal enzyme S9 mix by Ames test; assay type: toxicity, organism-based; conditions: salmonella enterica subsp. enterica serovar typhimurium
[17] = tested on: Salmonella typhimurium; assay: Genotoxicity against Salmonella Typhimurium TA97A assessed as revertant colonies at 0.075 to 250 ug/well by Ames test; assay type: toxicity, organism-based; conditions: salmonella enterica subsp. enterica serovar typhimurium
[18] = organism: Homo sapiens; assay: Selectivity index, ratio of IC50 for recombinant full length C-terminal His/FLAG tagged human HDAC1 (1 to 482 residues) expressed in baculovirus infected sf9 insect cells using p53 (379 to 382 residues) derived fluorogenic peptide RHKKAc as substrate preincubated for 5 to 10 mins followed by …
[19] = Half life in human liver microsomes in presence of NADPH; assay type: ADME, Microsome
Outline: (§4)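 Liver microsomal stability in mouse and human microsomes with NADPH; half-life in minutes.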

[20] = tested on: Salmonella typhimurium; assay: Genotoxicity against Salmonella Typhimurium TA1537 assessed as revertant colonies at 0.075 to 250 ug/well by Ames test; assay type: toxicity, organism-based; conditions: salmonella enterica subsp. enterica serovar typhimurium
[21] = tested on: Salmonella typhimurium; assay: Genotoxicity against Salmonella Typhimurium TA97A assessed as revertant colonies at 0.075 to 250 ug/well in presence of mammalian microsomal enzyme S9 mix by Ames test; assay type: toxicity, organism-based; conditions: salmonella enterica subsp. enterica serovar typhimurium
[22] = Half life in mouse liver microsomes in presence of NADPH; assay type: ADME, Microsome; outline: as §4

T1 sequence (Q13547 whole entry): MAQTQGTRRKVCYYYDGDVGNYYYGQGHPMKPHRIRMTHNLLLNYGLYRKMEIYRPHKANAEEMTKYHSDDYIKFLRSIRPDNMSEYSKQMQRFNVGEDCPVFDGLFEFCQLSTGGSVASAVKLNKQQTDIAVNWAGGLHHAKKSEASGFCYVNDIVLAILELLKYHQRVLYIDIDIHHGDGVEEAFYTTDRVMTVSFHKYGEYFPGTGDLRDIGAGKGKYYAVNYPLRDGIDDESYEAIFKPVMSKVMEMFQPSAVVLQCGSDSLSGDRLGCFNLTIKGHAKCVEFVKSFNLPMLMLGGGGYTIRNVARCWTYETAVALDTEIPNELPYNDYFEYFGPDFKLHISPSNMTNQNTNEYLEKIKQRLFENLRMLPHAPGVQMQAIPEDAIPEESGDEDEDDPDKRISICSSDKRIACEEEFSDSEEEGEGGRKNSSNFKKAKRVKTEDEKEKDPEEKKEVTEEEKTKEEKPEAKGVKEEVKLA
Chain of Histone deacetylase 4 (P56524 whole entry): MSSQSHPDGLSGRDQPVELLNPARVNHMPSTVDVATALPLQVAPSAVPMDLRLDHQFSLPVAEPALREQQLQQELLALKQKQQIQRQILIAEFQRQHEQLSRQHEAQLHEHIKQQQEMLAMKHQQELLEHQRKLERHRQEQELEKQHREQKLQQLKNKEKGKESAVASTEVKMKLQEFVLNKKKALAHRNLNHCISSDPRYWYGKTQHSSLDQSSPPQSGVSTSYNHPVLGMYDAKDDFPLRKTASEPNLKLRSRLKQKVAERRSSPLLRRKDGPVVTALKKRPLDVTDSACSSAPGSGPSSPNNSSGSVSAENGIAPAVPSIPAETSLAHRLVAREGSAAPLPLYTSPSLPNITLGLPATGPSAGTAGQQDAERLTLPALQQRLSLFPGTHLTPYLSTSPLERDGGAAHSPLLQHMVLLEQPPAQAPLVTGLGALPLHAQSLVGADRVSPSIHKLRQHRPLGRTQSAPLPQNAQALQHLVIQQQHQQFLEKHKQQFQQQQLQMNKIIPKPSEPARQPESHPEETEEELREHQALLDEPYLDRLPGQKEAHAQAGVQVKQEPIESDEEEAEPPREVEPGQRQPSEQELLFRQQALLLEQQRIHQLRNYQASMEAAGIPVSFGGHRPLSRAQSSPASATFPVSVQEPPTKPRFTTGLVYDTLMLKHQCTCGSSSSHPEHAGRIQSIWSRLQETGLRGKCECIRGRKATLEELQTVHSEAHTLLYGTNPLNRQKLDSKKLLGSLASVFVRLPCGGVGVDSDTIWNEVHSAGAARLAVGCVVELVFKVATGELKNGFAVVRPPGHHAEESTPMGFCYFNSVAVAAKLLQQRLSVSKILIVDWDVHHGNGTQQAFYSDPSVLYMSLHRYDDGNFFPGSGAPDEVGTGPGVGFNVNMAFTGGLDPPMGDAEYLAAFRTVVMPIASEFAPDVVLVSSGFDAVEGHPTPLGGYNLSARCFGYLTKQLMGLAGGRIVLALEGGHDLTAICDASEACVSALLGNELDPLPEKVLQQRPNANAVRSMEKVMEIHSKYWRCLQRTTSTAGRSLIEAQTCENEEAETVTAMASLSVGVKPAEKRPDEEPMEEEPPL
Chain of Histone deacetylase 5 (Q9UQL6 whole entry): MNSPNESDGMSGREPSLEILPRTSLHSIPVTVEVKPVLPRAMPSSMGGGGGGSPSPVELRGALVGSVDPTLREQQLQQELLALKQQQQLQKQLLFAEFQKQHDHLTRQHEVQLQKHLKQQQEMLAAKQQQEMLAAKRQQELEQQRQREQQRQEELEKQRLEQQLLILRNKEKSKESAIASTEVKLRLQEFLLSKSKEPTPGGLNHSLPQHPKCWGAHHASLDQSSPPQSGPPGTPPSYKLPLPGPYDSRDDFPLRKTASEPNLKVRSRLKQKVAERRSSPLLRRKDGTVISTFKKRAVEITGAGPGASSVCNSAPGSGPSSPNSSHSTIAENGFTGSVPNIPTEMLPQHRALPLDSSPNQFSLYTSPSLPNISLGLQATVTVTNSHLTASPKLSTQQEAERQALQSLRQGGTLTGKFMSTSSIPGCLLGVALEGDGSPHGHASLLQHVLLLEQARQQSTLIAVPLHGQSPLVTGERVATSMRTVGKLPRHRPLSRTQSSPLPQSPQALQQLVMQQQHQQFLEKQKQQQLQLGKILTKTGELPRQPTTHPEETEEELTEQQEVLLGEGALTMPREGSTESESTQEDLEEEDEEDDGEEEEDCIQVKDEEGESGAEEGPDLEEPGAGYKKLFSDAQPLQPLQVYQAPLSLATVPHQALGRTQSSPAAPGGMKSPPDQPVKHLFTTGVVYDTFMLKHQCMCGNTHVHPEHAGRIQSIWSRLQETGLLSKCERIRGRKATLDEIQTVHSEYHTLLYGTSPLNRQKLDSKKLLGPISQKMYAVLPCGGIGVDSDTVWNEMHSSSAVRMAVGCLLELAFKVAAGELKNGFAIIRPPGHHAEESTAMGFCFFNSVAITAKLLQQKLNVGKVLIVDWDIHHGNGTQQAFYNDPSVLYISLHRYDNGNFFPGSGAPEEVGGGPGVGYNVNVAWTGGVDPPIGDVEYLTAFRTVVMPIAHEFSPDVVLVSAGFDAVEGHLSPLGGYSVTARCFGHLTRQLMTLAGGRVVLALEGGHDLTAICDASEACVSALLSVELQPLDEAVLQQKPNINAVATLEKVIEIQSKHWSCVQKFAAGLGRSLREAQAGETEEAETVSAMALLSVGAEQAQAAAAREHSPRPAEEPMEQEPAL
Chain of Histone deacetylase 9 (Q9UKV0 whole entry, the tested form may be a part): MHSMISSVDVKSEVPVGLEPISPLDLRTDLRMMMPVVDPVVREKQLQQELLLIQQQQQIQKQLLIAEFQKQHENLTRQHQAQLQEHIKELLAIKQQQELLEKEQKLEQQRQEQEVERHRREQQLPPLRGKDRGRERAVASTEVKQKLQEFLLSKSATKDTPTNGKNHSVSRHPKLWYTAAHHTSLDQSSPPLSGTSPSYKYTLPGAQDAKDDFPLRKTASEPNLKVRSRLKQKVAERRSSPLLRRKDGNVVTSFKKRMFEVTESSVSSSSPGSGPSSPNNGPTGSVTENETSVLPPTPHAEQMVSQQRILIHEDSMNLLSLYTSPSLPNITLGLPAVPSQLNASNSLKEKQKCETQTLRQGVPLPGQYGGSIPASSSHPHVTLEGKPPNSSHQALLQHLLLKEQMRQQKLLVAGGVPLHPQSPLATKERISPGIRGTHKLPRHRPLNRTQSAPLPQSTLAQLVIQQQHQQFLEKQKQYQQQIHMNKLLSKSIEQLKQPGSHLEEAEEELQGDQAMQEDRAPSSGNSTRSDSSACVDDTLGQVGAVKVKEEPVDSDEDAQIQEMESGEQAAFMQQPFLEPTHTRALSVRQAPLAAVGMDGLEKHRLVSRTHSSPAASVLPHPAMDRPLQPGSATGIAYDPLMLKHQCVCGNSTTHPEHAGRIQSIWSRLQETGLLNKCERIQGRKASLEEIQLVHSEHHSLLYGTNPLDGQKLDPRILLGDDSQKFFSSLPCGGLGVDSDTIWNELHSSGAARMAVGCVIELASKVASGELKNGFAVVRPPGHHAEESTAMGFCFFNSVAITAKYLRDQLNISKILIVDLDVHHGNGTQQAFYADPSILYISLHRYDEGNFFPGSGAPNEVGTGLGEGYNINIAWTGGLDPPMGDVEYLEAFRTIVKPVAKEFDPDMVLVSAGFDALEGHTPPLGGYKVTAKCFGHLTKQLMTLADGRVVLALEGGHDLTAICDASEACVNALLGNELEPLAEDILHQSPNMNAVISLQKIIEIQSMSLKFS

Work on `O=C(NO)c1ccc(CNCc2csc3ccccc23)cc1` yielded a Ratio IC50 [1] of 535, an IC50 [2] of 7500 nM and an IC50 [3] of 14 nM.

With `CN(Cc1ccc(C(=O)NO)cc1F)CC12CC3CC(CC(C3)C1)C2` the IC50 [4] was greater than 1000 nM.

`O=C(NO)c1ccc(CNC(=O)c2ccc(Cl)c(Cl)c2)cc1` gave an IC50 [5] of 3070 nM, an IC50 [6] of 2 nM and an IC50 [7] of 3530 nM. It also gave an IC50 [8] of 1050 nM, an IC50 [9] of 34 nM and an IC50 [10] of 920 nM. It also gave an IC50 [11] of 200 nM, an IC50 [12] of 28 nM and an IC50 [13] of 3120 nM.

With `Cc1[nH]c2ccccc2c1CCNCc1ccc(/C=C/C(=O)NO)cc1` [PANOBINOSTAT] the Activity [14] was “Toxic” and the Activity [15] was “Toxic”.

For `CC(C)(C)OC(=O)Nc1ccc(-c2cc(C(=O)NCCc3cc(C(=O)NO)no3)no2)cc1`, the Activity [16] was “Non-Toxic”, the Activity [17] was “Non-Toxic” and the Ratio IC50 [18] was 2820. For the same molecule, the half-life [19] was 85 min, the Activity [20] was “Non-Toxic” and the Activity [21] was “Non-Toxic”. It also gave a half-life [22] of 16 min.

Source: ChEMBL document CHEMBL4354804, “Discovery of a New Isoxazole-3-hydroxamate-Based Histone Deacetylase 6 Inhibitor SS-208 with Antitumor Activity in Syngeneic Melanoma Mouse Models” (J Med Chem, 2019)
